Measurements taken from ChEMBL document CHEMBL1781939, “Triterpene and sterol derivatives from the roots of Breynia fruticosa” (J Nat Prod, 2011).

Tests used:
Type in all cases: functional, cell-based
MCF7 = experiment: Cytotoxicity against human MCF7 cells after 48 hrs by MTT assay; settings: MCF7, 48 h
How it was run: (§1)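 Cells grown in DMEM with 10% FBS, 5% CO2, 37 °C. Adherent lines plated and left to attach 12 h before dosing; suspension HL-60 plated immediately before dosing; starting density 1 × 10^5 cells/mL. Treated with 0.064, 0.32, 1.6, 8 and 40 μM in triplicate for 48 h; cisplatin as positive control. Viability by MTT; IC50 by Reed–Muench method.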

HL-60 = experiment: Cytotoxicity against human HL60 cells after 48 hrs by MTT assay; settings: HL-60, 48 h; how it was run: as §1
SMMC-7721 = experiment: Cytotoxicity against human SMMC7721 cells after 48 hrs by MTT assay; settings: SMMC-7721, 48 h; how it was run: as §1
A549 = experiment: Cytotoxicity against human A549 cells after 48 hrs by MTT assay; settings: A549, 48 h; how it was run: as §1
SW480 = experiment: Cytotoxicity against human SW480 cells after 48 hrs by MTT assay; settings: SW480, 48 h; how it was run: as §1

| SMILES | IC50 (MCF7) [µM] | IC50 (HL-60) [µM] | IC50 (SMMC-7721) [µM] | IC50 (A549) [µM] | IC50 (SW480) [µM] |
| --- | --- | --- | --- | --- | --- |
| C=C(CC[C@@H](CO)[C@H]1CC[C@H]2C3=CC[C@H]4[C@H](C)[C@@H](O)[C@H](O)C[C@]4(C)[C@H]3CC[C@]12C)C(C)C [FRUTICOSIDE A] | 15.4 | 3 | 18.5 | 15.7 | 18.4 |
| C=C(C)[C@@H]1CC[C@]2(C(=O)O)CC[C@]3(C)[C@H](CC[C@@H]4[C@@]5(C)[C@H](C=O)[C@H](O)C(C)(C)[C@@H]5CC[C@]43C)[C@@H]12 [ZIZYBERANALIC ACID] | > 40 | > 40 | > 40 | > 40 | > 40 |
| C=C(CC[C@@H](C(=O)O)[C@H]1CC[C@H]2C3=CC[C@H]4[C@H](C)[C@@H](O[C@@H]5O[C@@H](C)[C@H](O)[C@@H](O)[C@H]5O)[C@H](OC(C)=O)C[C@]4(C)[C@H]3CC[C@]12C)C(C)C [FRUTICOSIDE E] | > 40 | > 40 | > 40 | > 40 | > 40 |
| C=C(C)[C@@H]1CC[C@]2(C(=O)O)CC[C@]3(C)[C@H](CC[C@@H]4[C@@]5(C)[C@H](C(=O)O)[C@H](O)C(C)(C)[C@@H]5CC[C@]43C)[C@@H]12 [EPICEANOTHIC ACID] | > 40 | > 40 | > 40 | > 40 | > 40 |
| C/C=C(/CC[C@@H](C(=O)S)[C@H]1CC[C@H]2C3=CC[C@H]4[C@H](C)[C@@H](O[C@@H]5O[C@@H](C)[C@H](O)[C@@H](O)[C@@H]5O)CC[C@]4(C)[C@H]3CC[C@]12C)C(C)C [FRUTICOSIDE G] | > 40 | > 40 | > 40 | > 40 | > 40 |
| C=C(CC[C@@H](C(=O)O)[C@H]1CC[C@H]2C3=CC[C@H]4[C@H](C)[C@@H](O)[C@H](O)C[C@]4(C)[C@H]3CC[C@]12C)C(C)C [FRUTICOSIDE B] | > 40 | > 40 | > 40 | > 40 | > 40 |
| C=C(CC[C@@H](C(=O)S)[C@H]1CC[C@H]2C3=CC[C@H]4[C@H](C)[C@@H](O[C@@H]5O[C@@H](C)[C@H](O)[C@@H](O)[C@@H]5O)[C@H](OC(C)=O)C[C@]4(C)[C@H]3CC[C@]12C)C(C)C [FRUTICOSIDE F] | > 40 | > 40 | > 40 | > 40 | > 40 |
| C=C(C)[C@@H]1CC[C@]2(C(=O)O)CC[C@]34C(=O)O[C@]5(CC[C@@H]3[C@@H]12)[C@@]4(C)CC[C@]12O[C@]51[C@@H](C)CC2(C)C [BREYNCEANOTHANOLIC ACID] | 12.7 | 10.2 | 14.3 | 14.5 | 20 |
| C=C(CC[C@@H](C(=O)O)[C@H]1CC[C@H]2C3=CC[C@H]4[C@H](C)[C@@H](O[C@@H]5O[C@@H](C)[C@H](O)[C@@H](O)[C@@H]5O)[C@H](O)C[C@]4(C)[C@H]3CC[C@]12C)C(C)C [FRUTICOSIDE C] | > 40 | > 40 | > 40 | > 40 | > 40 |
| C=C(CC[C@@H](C(=O)O)[C@H]1CC[C@H]2C3=CC[C@H]4[C@H](C)[C@@H](O[C@@H]5O[C@@H](C)[C@H](O)[C@@H](O)[C@@H]5O)[C@H](OC(C)=O)C[C@]4(C)[C@H]3CC[C@]12C)C(C)C [FRUTICOSIDE D] | > 40 | > 40 | > 40 | > 40 | > 40 |
